Reference: ChEMBL document CHEMBL5724801, “EUbOPEN Chemogenomics Library - Multiplex” (2024)
Where “and” joins values, the source holds several entries; their conditions need not be identical. Equal entries are not always repeated.

System: U2OS
Assay: Multiplex assay against U2OS
Format: toxicity, cell-based
Details: human
Summary of the method: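 At seeding, live cells were stained with Hoechst33342, BioTracker Green Microtubule Cytoskeleton Dye, MitoTracker Red and Annexin V Alexa Fluor 680. After compound addition they were imaged on a CQ1 microscope at 37°C and 5% CO2, and CellPathfinder machine-learning gating sorted them into Hoechst high-intensity objects or normal cells, with normal cells further split into healthy, pyknosed or fragmented nuclei and pyknosed cells into mitotic or apoptotic. Tubulin, mitochondrial-mass and membrane-permeability phenotypes are given as per cents of cells with healthy nuclei.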

[1] = 12 h, 1 µM, compound concentration 1 uM
[2] = 12 h, 10 µM, compound concentration 10 uM
[3] = 24 h, 1 µM, compound concentration 1 uM
[4] = 24 h, 10 µM, compound concentration 10 uM
[5] = 48 h, 1 µM, compound concentration 1 uM
[6] = 48 h, 10 µM, compound concentration 10 uM

In the case of `Cc1c(CC(=O)O)c2cccnc2n1Cc1ccc(S(C)(=O)=O)cc1C(F)(F)F` [FEVIPIPRANT], the “Population Apoptotic (%)” value [1] is reported as 80% and 50%, the “Population Fragmented Nuclei (%)” value [1] is reported as 25% and 22% and the “Population Healthy Nuclei (%)” value [1] is reported as 64% and 72%. The “Population Hoechst High Intensity Objects (%)” value [1] was 1%, the “Population Membrane Permeable-Phenotype (%)” value [1] was 2% and 8% and the “Population Mitochondria Different-Phenotype (%)” value [1] was 2% and 1%. For the same molecule, the “Population Mitotic Cells (%)” value [1] was 19% and 50%, the “Population Normal (%)” value [1] was 98% and the “Population Pyknosed Nuclei (%)” value [1] was 9% and 5%. For the same molecule, the “Population Tubulin-Different-Phenotype (%)” value [1] was 0% and 9%, the “Total Cell Count” value [1] was 224 and 118 and the “Population Apoptotic (%)” value [2] was 90% and 100%. For the same molecule, the “Population Fragmented Nuclei (%)” value [2] was 27% and 22%, the “Population Healthy Nuclei (%)” value [2] was 65% and 73% and the “Population Hoechst High Intensity Objects (%)” value [2] was 2% and 0%. The “Population Membrane Permeable-Phenotype (%)” value [2] was 3% and 8%, the “Population Mitochondria Different-Phenotype (%)” value [2] was 0% and 3% and the “Population Mitotic Cells (%)” value [2] was 9% and 0%. The “Population Normal (%)” value [2] was 97% and 99%, the “Population Pyknosed Nuclei (%)” value [2] was 7% and 3% and the “Population Tubulin-Different-Phenotype (%)” value [2] was 1% and 4%. For the same molecule, the “Total Cell Count” value [2] was 287 and 116, the “Population Apoptotic (%)” value [3] was 80% and 66% and the “Population Fragmented Nuclei (%)” value [3] was 20% and 17%. For the same molecule, the “Population Healthy Nuclei (%)” value [3] was 71% and 74%, the “Population Hoechst High Intensity Objects (%)” value [3] was 2% and 0% and the “Population Membrane Permeable-Phenotype (%)” value [3] was 1% and 9%. For the same molecule, the “Population Mitochondria Different-Phenotype (%)” value [3] was 3% and 0%, the “Population Mitotic Cells (%)” value [3] was 20% and 33% and the “Population Normal (%)” value [3] was 97% and 100%. For the same molecule, the “Population Pyknosed Nuclei (%)” value [3] was 8%, the “Population Tubulin-Different-Phenotype (%)” value [3] was 1% and 10% and the “Total Cell Count” value [3] was 256 and 145. The “Population Apoptotic (%)” value [4] was 96% and 100%, the “Population Fragmented Nuclei (%)” value [4] was 20% and 12% and the “Population Healthy Nuclei (%)” value [4] was 70% and 78%. For the same molecule, the “Population Hoechst High Intensity Objects (%)” value [4] was 0% and 1%, the “Population Membrane Permeable-Phenotype (%)” value [4] was 5% and 8% and the “Population Mitochondria Different-Phenotype (%)” value [4] was 3% and 2%. For the same molecule, the “Population Mitotic Cells (%)” value [4] was 3% and 0%, the “Population Normal (%)” value [4] was 99% and 98% and the “Population Pyknosed Nuclei (%)” value [4] was 8%. For the same molecule, the “Population Tubulin-Different-Phenotype (%)” value [4] was 3%, the “Total Cell Count” value [4] was 326 and 119 and the “Population Apoptotic (%)” value [5] was 65% and 90%. For the same molecule, the “Population Fragmented Nuclei (%)” value [5] was 18% and 20%, the “Population Healthy Nuclei (%)” value [5] was 71% and 67% and the “Population Hoechst High Intensity Objects (%)” value [5] was 2%. For the same molecule, the “Population Membrane Permeable-Phenotype (%)” value [5] was 4% and 8%, the “Population Mitochondria Different-Phenotype (%)” value [5] was 3% and 5% and the “Population Normal (%)” value [5] was 97%. For the same molecule, the “Population Pyknosed Nuclei (%)” value [5] was 10% and 12%, the “Population Tubulin-Different-Phenotype (%)” value [5] was 2% and 9% and the “Total Cell Count” value [5] was 379 and 187. The “Population Apoptotic (%)” value [6] was 91% and 100%, the “Population Fragmented Nuclei (%)” value [6] was 17% and 15% and the “Population Healthy Nuclei (%)” value [6] was 73% and 76%. For the same molecule, the “Population Hoechst High Intensity Objects (%)” value [6] was 1% and 3%, the “Population Membrane Permeable-Phenotype (%)” value [6] was 4% and 5% and the “Population Mitochondria Different-Phenotype (%)” value [6] was 3% and 1%. For the same molecule, the “Population Mitotic Cells (%)” value [6] was 8% and 0%, the “Population Normal (%)” value [6] was 98% and 96% and the “Population Pyknosed Nuclei (%)” value [6] was 8%. The “Population Tubulin-Different-Phenotype (%)” value [6] was 3% and the “Total Cell Count” value [6] was 408 and 158.

`COCCNc1cc(NC(=O)N2CCCc3cc(CN4CCN(C)CC4=O)c(C=O)nc32)ncc1C#N` [FGF401] was tested, and the “Population Apoptotic (%)” value [1] was 50% and 42.86%, the “Population Fragmented Nuclei (%)” value [1] was 2.96% and 1.3% and the “Population Healthy Nuclei (%)” value [1] was 87.87% and 85.06%. For the same molecule, the “Population Hoechst High Intensity Objects (%)” value [1] was 0%, the “Population Membrane Permeable-Phenotype (%)” value [1] was 2.15% and 0% and the “Population Mitochondria Different-Phenotype (%)” value [1] was 0% and 2.29%. The “Population Mitotic Cells (%)” value [1] was 50% and 57.14%, the “Population Normal (%)” value [1] was 100% and the “Population Pyknosed Nuclei (%)” value [1] was 9.16% and 13.64%. The “Population Tubulin-Different-Phenotype (%)” value [1] was 2.15% and 0.76%, the “Total Cell Count” value [1] was 371 and 154 and the “Population Apoptotic (%)” value [2] was 37.5% and 26.32%. For the same molecule, the “Population Fragmented Nuclei (%)” value [2] was 0.72% and 5.88%, the “Population Healthy Nuclei (%)” value [2] was 91.65% and 82.94% and the “Population Hoechst High Intensity Objects (%)” value [2] was 0.24% and 0%. The “Population Membrane Permeable-Phenotype (%)” value [2] was 1.3% and 4.26%, the “Population Mitochondria Different-Phenotype (%)” value [2] was 0% and 3.55% and the “Population Mitotic Cells (%)” value [2] was 62.5% and 73.68%. For the same molecule, the “Population Normal (%)” value [2] was 99.76% and 100%, the “Population Pyknosed Nuclei (%)” value [2] was 7.64% and 11.18% and the “Population Tubulin-Different-Phenotype (%)” value [2] was 0.52% and 0%. For the same molecule, the “Total Cell Count” value [2] was 420 and 170, the “Population Apoptotic (%)” value [3] was 48.94% and 42.31% and the “Population Fragmented Nuclei (%)” value [3] was 1.93% and 2.97%. For the same molecule, the “Population Healthy Nuclei (%)” value [3] was 88.97% and 84.16%, the “Population Hoechst High Intensity Objects (%)” value [3] was 0.19% and 0% and the “Population Membrane Permeable-Phenotype (%)” value [3] was 0.87% and 1.18%. For the same molecule, the “Population Mitochondria Different-Phenotype (%)” value [3] was 0.87% and 4.71%, the “Population Mitotic Cells (%)” value [3] was 51.06% and 57.69% and the “Population Normal (%)” value [3] was 99.81% and 100%. For the same molecule, the “Population Pyknosed Nuclei (%)” value [3] was 9.09% and 12.87%, the “Population Tubulin-Different-Phenotype (%)” value [3] was 0.87% and 0% and the “Total Cell Count” value [3] was 518 and 202. For the same molecule, the “Population Apoptotic (%)” value [4] was 43.18% and 34.29%, the “Population Fragmented Nuclei (%)” value [4] was 1.85% and 3.54% and the “Population Healthy Nuclei (%)” value [4] was 90.04% and 80.97%. The “Population Hoechst High Intensity Objects (%)” value [4] was 0%, the “Population Membrane Permeable-Phenotype (%)” value [4] was 1.23% and 2.19% and the “Population Mitochondria Different-Phenotype (%)” value [4] was 0% and 3.28%. For the same molecule, the “Population Mitotic Cells (%)” value [4] was 56.82% and 65.71%, the “Population Normal (%)” value [4] was 100% and the “Population Pyknosed Nuclei (%)” value [4] was 8.12% and 15.49%. The “Population Tubulin-Different-Phenotype (%)” value [4] was 0.61% and 1.09%, the “Total Cell Count” value [4] was 542 and 226 and the “Population Apoptotic (%)” value [5] was 45.12% and 50%. For the same molecule, the “Population Fragmented Nuclei (%)” value [5] was 4.25% and 1.54%, the “Population Healthy Nuclei (%)” value [5] was 87.05% and 87.38% and the “Population Hoechst High Intensity Objects (%)” value [5] was 0%. The “Population Membrane Permeable-Phenotype (%)” value [5] was 0.73% and 3.17%, the “Population Mitochondria Different-Phenotype (%)” value [5] was 0.49% and 4.23% and the “Population Mitotic Cells (%)” value [5] was 54.88% and 50%. The “Population Normal (%)” value [5] was 100%, the “Population Pyknosed Nuclei (%)” value [5] was 8.7% and 11.08% and the “Population Tubulin-Different-Phenotype (%)” value [5] was 0.73% and 0.7%. For the same molecule, the “Total Cell Count” value [5] was 942 and 325, the “Population Apoptotic (%)” value [6] was 39.42% and 53.49% and the “Population Fragmented Nuclei (%)” value [6] was 2% and 2.76%. The “Population Healthy Nuclei (%)” value [6] was 87.6% and 86.43%, the “Population Hoechst High Intensity Objects (%)” value [6] was 0% and 0.25% and the “Population Membrane Permeable-Phenotype (%)” value [6] was 1.14% and 2.62%. For the same molecule, the “Population Mitochondria Different-Phenotype (%)” value [6] was 0.11% and 1.45%, the “Population Mitotic Cells (%)” value [6] was 60.58% and 46.51% and the “Population Normal (%)” value [6] was 100% and 99.75%. The “Population Pyknosed Nuclei (%)” value [6] was 10.4% and 10.8%, the “Population Tubulin-Different-Phenotype (%)” value [6] was 0.91% and 1.16% and the “Total Cell Count” value [6] was 1000 and 399.
